Where a SMILES comes first, the peptide text is derived from it. [ ]: non-standard residue; d: D form. 1Nal = N[C@@H](Cc1cccc2ccccc12)C(=O)O; 2Nal = N[C@@H](Cc1ccc2ccccc2c1)C(=O)O
What was measured:
PP1 = PP1 (Homo sapiens, UniProt P62136); experiment: ALPHA assay, competition with Biotin-PDP2 for the RVxF binding site of His-PP1
In short: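 Competition binding with 200 nM His-PP1 and 67 nM biotin-PDP2 in 50 mM Tris-Cl pH 7.5, 150 mM NaCl, 0.05% Tween 20, 1 mM MnCl₂, 0.1% BSA. Serial dilutions of test compound were added for 60 min at rt. Streptavidin-donor and anti-His-acceptor beads (5 μg/ml final) were then added for 90 min at rt in the dark. Excitation was 680 nm, emission 570 nm. The non-specific control used 22 nM GST(His-biotin).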

PP1 and Inhibitor 2 = PP1 and Inhibitor 2 (Homo sapiens, UniProt P62136); experiment: Disruption of the interaction between PP1 and Inhibitor 2; assay type: biochemical; conditions: for EC50 of the disruption of the interaction between PP1 and Inhibitor 2: starting at 50% inhibition of PP1 with I2, DiFMUP as substrate; for activity in disrupting PP1:I2 (in words): in vitro, Table 1 conditions; for PP1 activity reached (efficacy): maximum of dose-response, around 50% starting inhibition (Supp. Fig. 2E, F)
Chain of PP1 and Inhibitor 2 (P62136 whole entry): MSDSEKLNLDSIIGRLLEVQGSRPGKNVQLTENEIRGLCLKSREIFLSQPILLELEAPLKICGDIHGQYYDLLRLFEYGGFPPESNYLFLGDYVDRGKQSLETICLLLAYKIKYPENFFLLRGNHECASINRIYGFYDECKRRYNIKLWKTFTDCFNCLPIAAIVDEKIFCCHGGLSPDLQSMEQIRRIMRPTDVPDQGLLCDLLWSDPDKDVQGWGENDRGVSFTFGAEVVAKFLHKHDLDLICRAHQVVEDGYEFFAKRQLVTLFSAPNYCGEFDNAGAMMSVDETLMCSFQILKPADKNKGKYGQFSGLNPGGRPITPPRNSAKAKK

HeLa cells = experiment: Calcium release assay, Fluo-4 imaging in intact HeLa cells; assay type: cell-based; conditions: Fluo-4, Ca^2+-containing imaging buffer
In short: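 HeLa Kyoto cells were grown in low-glucose DMEM with 10% FBS, penicillin/streptomycin and L-glutamine at 37 °C, 5% CO₂, then seeded in chamber slides the day before imaging (~80% confluent). Cells were loaded with 0.5 μM Fluo-4 in HEPES pH 7.4 imaging buffer containing 1.2 mM CaCl₂ for 30 min at rt, then washed. Confocal imaging used ex 488/em 516 nm: 2 min baseline, then 30 min after compound addition. Buffer and a PP1-disrupting peptide served as controls. Responding cells were counted.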

PP1 by I2 = conditions: starting inhibition of PP1 by I2 of 50%; cited from earlier work

Chain of PP1 (P62136 whole entry): as above

Compound: CC(C)[C@H](NC(=O)[C@@H](N)CCCNC(=N)N)C(=O)N[C@H](C(=O)N[C@@H](Cc1ccccc1)C(=O)O)[C@@H](C)O [Compound 1, RVTF] (H-RVTF-OH)
- IC50 (PP1): 124 µM

Compound: CC[C@H](C)[C@H](NC(=O)[C@@H](N)CCCNC(=N)N)C(=O)N[C@H](C(=O)N[C@@H](Cc1ccccc1)C(=O)O)[C@@H](C)O [Compound 3, RITF] (H-RITF-OH)
- EC50 of the disruption of the interaction between PP1 and Inhibitor 2 (PP1 and Inhibitor 2): Slightly active at 500 μM

Compound: CC(C)C[C@H](NC(=O)[C@@H](N)CCCNC(=N)N)C(=O)N[C@H](C(=O)N[C@@H](Cc1ccccc1)C(=O)O)[C@@H](C)O [Compound 4, RLTF] (H-RLTF-OH)
- EC50 of the disruption of the interaction between PP1 and Inhibitor 2 (PP1 and Inhibitor 2): Slightly active at 500 μM

Compound: CC(C)[C@H](NC(=O)[C@@H](N)CCCNC(=N)N)C(=O)NCC(=O)N[C@@H](Cc1ccccc1)C(=O)O [Compound 6, RVGF] (H-RVGF-OH)
- EC50 of the disruption of the interaction between PP1 and Inhibitor 2 (PP1 and Inhibitor 2): Slightly active at 500 μM

Compound: CC(C)[C@H](NC(=O)[C@@H](NC(=O)[C@@H](N)CCCNC(=N)N)C(C)C)C(=O)N[C@@H](Cc1ccccc1)C(=O)O [Compound 7, RVVF] (H-RVVF-OH)
- EC50 of the disruption of the interaction between PP1 and Inhibitor 2 (PP1 and Inhibitor 2): Slightly active at 500 μM

Compound: CC(C)[C@H](NC(=O)[C@@H](N)CCCNC(=N)N)C(=O)N[C@@H](CCC(=O)O)C(=O)N[C@@H](Cc1ccccc1)C(=O)O [Compound 13, RVEF] (H-RVEF-OH)
- EC50 of the disruption of the interaction between PP1 and Inhibitor 2 (PP1 and Inhibitor 2): Slightly active at 500 μM

Compound: CC(C)[C@H](NC(=O)[C@@H](NC(=O)[C@@H](N)Cc1ccccc1)[C@@H](C)O)C(=O)N[C@@H](CCCNC(=N)N)C(=O)O [Compound 25, FTVR] (H-FTVR-OH)
- activity in disrupting PP1:I2 (in words) (PP1 and Inhibitor 2): inactive

Compound: CC(C)[C@@H](NC(=O)[C@@H](Cc1c[nH]cn1)NC(=O)[C@H](N)Cc1ccccc1)C(=O)N[C@H](CCCNC(=N)N)C(=O)O [Compound 27, dFdHdVdR]
- EC50 of the disruption of the interaction between PP1 and Inhibitor 2 (PP1 and Inhibitor 2): Slightly active at 500 μM

Compound: CC(=O)N[C@@H](CCCNC(=N)N)C(=O)N[C@H](C(=O)N[C@H](C(=O)N[C@@H](Cc1ccccc1)C(=O)O)[C@@H](C)O)C(C)C [Compound 28, Ac-RVTF] (Ac-RVTF-OH)
- activity in disrupting PP1:I2 (in words) (PP1 and Inhibitor 2): inactive

Compound: CC(C)[C@H](NC(=O)[C@H](CCCNC(=N)N)NC(=O)[C@@H](N)CCCCN)C(=O)N[C@@H](Cc1c[nH]cn1)C(=O)N[C@@H](Cc1cccc2ccccc12)C(N)=O [Compound 48, KRVH-(1-NaI)-NH2] (H-KRVH[1Nal]-NH2)
- PP1 activity reached (efficacy) (PP1 and Inhibitor 2): around 80%

Compound: CC(C)[C@H](NC(=O)[C@H](CCCNC(=N)N)NC(=O)[C@@H](N)CCCCN)C(=O)N[C@@H](Cc1c[nH]cn1)C(=O)N[C@@H](Cc1ccc2ccccc2c1)C(N)=O [Compound 49, KRVH-(2-NaI)-NH2] (H-KRVH[2Nal]-NH2)
- PP1 activity reached (efficacy) (PP1 and Inhibitor 2): around 80%

Compound: Ac-KRVHF-NH2 [Compound 34, Ac-KRVHF-NH2]
- calcium spiking in living HeLa cells (in words) (HeLa cells): inactive

Compound: RKIQFT
- EC50 (PP1 by I2): 54 µM

From publication PMC7613447 (Bioorganic & medicinal chemistry, 2022)
